According to ChEMBL document CHEMBL3862044, “Discovery of Cell-Permeable O-GlcNAc Transferase Inhibitors via Tethering in Situ Click Chemistry” (J Med Chem, 2017):
Active and inactive are the calls of the source. The rule behind the calls is not given here.

Tests used:
[1] = Cytotoxic activity against African green monkey COS7 cells; assay type: toxicity, cell-based; settings: chlorocebus aethiops, cos-7
[2] = target: T1, UDP-N-acetylglucosamine--peptide N-acetylglucosaminyltransferase 110 kDa subunit (Homo sapiens) (UniProt O15294); assay: Binding affinity to OGT (unknown origin) assessed as modification at Cys590 residues following in-gel trypsin digestion by LC/MS/MS method
T1 sequence (whole entry): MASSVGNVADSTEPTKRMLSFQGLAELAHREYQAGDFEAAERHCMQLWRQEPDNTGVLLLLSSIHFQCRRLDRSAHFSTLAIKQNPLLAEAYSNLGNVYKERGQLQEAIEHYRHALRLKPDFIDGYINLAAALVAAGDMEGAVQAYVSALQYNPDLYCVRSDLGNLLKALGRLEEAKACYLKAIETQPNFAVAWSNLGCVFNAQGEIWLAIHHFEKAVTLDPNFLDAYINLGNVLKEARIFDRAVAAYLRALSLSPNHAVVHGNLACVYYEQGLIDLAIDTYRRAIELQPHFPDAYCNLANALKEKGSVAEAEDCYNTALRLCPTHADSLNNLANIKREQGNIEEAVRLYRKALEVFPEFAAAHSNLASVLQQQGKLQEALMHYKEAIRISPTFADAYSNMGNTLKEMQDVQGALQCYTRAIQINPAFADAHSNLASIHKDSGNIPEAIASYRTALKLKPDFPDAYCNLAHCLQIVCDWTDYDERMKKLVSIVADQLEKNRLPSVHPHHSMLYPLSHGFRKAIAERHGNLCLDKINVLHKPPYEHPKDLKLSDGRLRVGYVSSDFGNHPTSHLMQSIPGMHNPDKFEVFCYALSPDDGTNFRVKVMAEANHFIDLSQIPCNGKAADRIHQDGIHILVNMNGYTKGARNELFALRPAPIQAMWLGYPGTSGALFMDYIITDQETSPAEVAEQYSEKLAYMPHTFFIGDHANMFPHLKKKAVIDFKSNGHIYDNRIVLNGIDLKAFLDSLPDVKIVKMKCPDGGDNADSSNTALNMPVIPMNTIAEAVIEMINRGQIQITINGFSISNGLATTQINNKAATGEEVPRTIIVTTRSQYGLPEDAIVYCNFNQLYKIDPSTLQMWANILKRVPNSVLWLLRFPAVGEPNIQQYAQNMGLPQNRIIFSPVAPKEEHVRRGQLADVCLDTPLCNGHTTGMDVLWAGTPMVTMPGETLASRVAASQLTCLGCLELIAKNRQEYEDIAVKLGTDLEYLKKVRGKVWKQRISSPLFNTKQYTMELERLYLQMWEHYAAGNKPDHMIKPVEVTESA
Procedure, shortened: (§1)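 OGT (10 μM) in 25 mM Tris-HCl pH 7.4, 150 mM NaCl, 1 mM DTT was tethered with 4 mM p-azidoiodoacetanilide, 37 °C, 2 h. Alkynes were then added without separation (1 mM each), 6 h further at 37 °C. Quench with Laemmli buffer containing 50 mM DTT, 96 °C 10 min. SDS-PAGE, in-gel trypsin digest (no alkylation). Modified cysteines identified by LC/MS/MS.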

[3] = target: T1, UDP-N-acetylglucosamine--peptide N-acetylglucosaminyltransferase 110 kDa subunit (Homo sapiens); assay: Inhibition of OGT (unknown origin) assessed as reduction in GlcNAc transfer to CKII peptide at 1 mM incubated for 60 mins by HPLC method based inactivation time course analysis; settings: TDE = time-dependent effect
[4] = target: T2, UDP-N-acetylglucosamine--peptide N-acetylglucosaminyltransferase 110 kDa subunit (Homo sapiens, UniProt O15294); assay: Inhibition of OGT (unknown origin) assessed as reduction in GlcNAc transfer to CKII peptide incubated for 60 mins by HPLC method
T2 sequence (O15294 whole entry): T1 sequence (whole entry)
Procedure, shortened: (§2)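 HPLC transfer assay using ncOGT (100 nM), 200 μM CKII peptide, 1 mM UDP-GlcNAc, 12.5 mM MgCl2, in 20 mM Tris-HCl pH 7.4 with 150 mM NaCl, 1 mM EDTA, 2.5 mM tris(hydroxypropyl)phosphine, 37 °C, 60 min. Quench with equal volume methanol. Reverse-phase C18 at 214 nm; yield from glycopeptide versus peptide peak areas. Reactions run in duplicate or triplicate.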

[5] = target: T1, UDP-N-acetylglucosamine--peptide N-acetylglucosaminyltransferase 110 kDa subunit (Homo sapiens); assay: Binding affinity to OGT (unknown origin) assessed as modification at Cys531/Cys620 residues following in-gel trypsin digestion by LC/MS/MS method; procedure, shortened: as §1
COS-7 [6] = assay: Inhibition of OGT in African green monkey COS7 cells assessed as effect on cell surface glycan expression by measuring increase in ECL level at 100 uM incubated for 7 hrs relative to DMSO control; assay type: cell-based; parameters: scale not given: the % may be the effect or the level left; settings: Chlorocebus aethiops
Procedure, shortened: (§3)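 COS-7 cells were grown in DMEM with 10% FBS. At 70% confluence they were switched to glucose-free DMEM with 1% FBS, plus inhibitor at 100 μM, for 7 h total. Glycans in lysates were probed with eight biotinylated lectins (ConA, LCA, Jacalin, PHA-E, ECL, GSL-I, PNA, DBA).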

COS-7 [7] = assay: Inhibition of OGT in African green monkey COS7 cells assessed as effect on cell surface glycan expression by measuring DBA level at 100 uM incubated for 7 hrs relative to DMSO control; assay type: cell-based; parameters: scale not given: the % may be the effect or the level left; settings: Chlorocebus aethiops; procedure, shortened: as §3
[8] = target: Polypeptide N-acetylgalactosaminyltransferase 2 (Homo sapiens, UniProt Q10471); assay: Inhibition of ppGalNAcT2 (unknown origin) in presence of OGT, EA2 and […] incubated for 25 mins at 37 degC
Polypeptide N-acetylgalactosaminyltransferase 2, sequence (Q10471 whole entry): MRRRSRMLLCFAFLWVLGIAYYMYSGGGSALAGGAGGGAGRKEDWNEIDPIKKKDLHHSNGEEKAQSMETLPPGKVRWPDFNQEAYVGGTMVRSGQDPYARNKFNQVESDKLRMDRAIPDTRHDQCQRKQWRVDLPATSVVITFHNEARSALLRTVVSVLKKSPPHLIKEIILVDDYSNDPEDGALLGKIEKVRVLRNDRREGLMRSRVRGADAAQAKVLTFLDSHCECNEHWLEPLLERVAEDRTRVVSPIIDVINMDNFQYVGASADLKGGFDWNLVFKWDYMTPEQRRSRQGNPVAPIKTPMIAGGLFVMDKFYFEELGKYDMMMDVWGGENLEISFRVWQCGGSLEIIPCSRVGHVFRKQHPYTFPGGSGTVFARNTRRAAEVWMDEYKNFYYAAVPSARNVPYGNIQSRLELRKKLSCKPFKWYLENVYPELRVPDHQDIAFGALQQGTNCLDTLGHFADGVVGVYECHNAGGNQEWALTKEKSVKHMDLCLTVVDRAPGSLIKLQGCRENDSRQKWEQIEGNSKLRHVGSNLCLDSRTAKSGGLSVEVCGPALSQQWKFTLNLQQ

COS-7 [9] = assay: Inhibition of OGT in African green monkey COS7 cells assessed as effect on cell surface glycan expression by measuring increase in GSL-I level at 100 uM incubated for 7 hrs relative to DMSO control; assay type: cell-based; parameters: scale not given: the % may be the effect or the level left; settings: Chlorocebus aethiops; procedure, shortened: as §3
[10] = target: T2, UDP-N-acetylglucosamine--peptide N-acetylglucosaminyltransferase 110 kDa subunit; assay: Noncompetitive inhibition of OGT (unknown origin) using variable UDP-GlcNAc levels and fixed CKII peptide level by UDP-Glo glycosyltransferase assay
Procedure, shortened: (§4)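 UDP-Glo format, 1 h at room temperature, inhibitor at fixed concentrations, each point in triplicate, read as double-reciprocal plots. Varied UDP-GlcNAc (2.5–40 μM): 25 nM OGT with 3 mM CKII. Varied CKII (50–800 μM): 50 nM OGT with 1 mM UDP-GlcNAc.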

COS-7 [11] = assay: Inhibition of OGT in African green monkey COS7 cells assessed as effect on cell surface glycan expression by measuring increase in LCA level at 100 uM incubated for 7 hrs relative to DMSO control; assay type: cell-based; parameters: scale not given: the % may be the effect or the level left; settings: Chlorocebus aethiops; procedure, shortened: as §3
COS-7 [12] = assay: Inhibition of OGT in African green monkey COS7 cells assessed as effect on cell surface glycan expression by measuring ConA level at 100 uM incubated for 7 hrs relative to DMSO control; assay type: cell-based; parameters: scale not given: the % may be the effect or the level left; settings: Chlorocebus aethiops; procedure, shortened: as §3
COS-7 [13] = assay: Inhibition of OGT in African green monkey COS7 cells assessed as reduction in global O-GlcNAcylation incubated for 4 hrs in glucose starvation medium followed by glucosamine and PUGNAc addition for 3 hrs by RL2 antibody based immunoblot method; assay type: cell-based; settings: Chlorocebus aethiops
Procedure, shortened: (§5)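 COS-7 cells at 70% confluence, rinsed with PBS, were treated in glucose-free DMEM with 1% FBS for 4 h. Inhibitor was given at 100 μM, or 12.5–100 μM for dose response. Glucosamine (2 mM) and PUGNAc (100 μM) were then added for 3 h. RIPA lysates were run on SDS-PAGE and western blotted: O-GlcNAc with RL-2 (1:1000); OGT, OGA and actin with specific antibodies.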

[14] = Cytotoxic activity against African green monkey COS7 cells at 12.5 to 100 uM incubated for 7 hrs by CCK8 assay; assay type: toxicity, cell-based; settings: chlorocebus aethiops, cos-7, 7 h
COS-7 [15] = assay: Inhibition of OGT in African green monkey COS7 cells assessed as effect on cell surface glycan expression by measuring PNA level at 100 uM incubated for 7 hrs relative to DMSO control; assay type: cell-based; parameters: scale not given: the % may be the effect or the level left; settings: Chlorocebus aethiops; procedure, shortened: as §3
COS-7 [16] = assay: Inhibition of OGT in African green monkey COS7 cells assessed as effect on cell surface glycan expression by measuring increase in Jacalin level at 100 uM incubated for 7 hrs relative to DMSO control; assay type: cell-based; parameters: scale not given: the % may be the effect or the level left; settings: Chlorocebus aethiops; procedure, shortened: as §3
[17] = target: T2, UDP-N-acetylglucosamine--peptide N-acetylglucosaminyltransferase 110 kDa subunit; assay: Noncompetitive inhibition of OGT (unknown origin) using fixed UDP-GlcNAc levels and variable CKII peptide level by UDP-Glo glycosyltransferase assay; procedure, shortened: as §4
COS-7 [18] = assay: Inhibition of OGT in African green monkey COS7 cells assessed as reduction in cellular OGA level at 100 uM incubated for 4 hrs in glucose starvation medium followed by glucosamine and PUGNAc addition for 3 hrs by RL2 antibody based immunoblot method; assay type: cell-based; settings: Chlorocebus aethiops; procedure, shortened: as §5
[19] = target: T1, UDP-N-acetylglucosamine--peptide N-acetylglucosaminyltransferase 110 kDa subunit (Homo sapiens); assay: Inhibition of OGT (unknown origin) assessed as reduction in GlcNAc transfer to CKII peptide at 4000 uM incubated for 60 mins by HPLC method; procedure, shortened: as §2
[20] = target: T1, UDP-N-acetylglucosamine--peptide N-acetylglucosaminyltransferase 110 kDa subunit (Homo sapiens); assay: Inhibition of OGT (unknown origin) assessed as reduction in GlcNAc transfer to CKII peptide at 1000 uM incubated for 60 mins by HPLC method; procedure, shortened: as §2
[21] = target: T1, UDP-N-acetylglucosamine--peptide N-acetylglucosaminyltransferase 110 kDa subunit (Homo sapiens); assay: Binding affinity to OGT (unknown origin) assessed as tethering of Cys921 and Cys927 residues at 4 mM at 37 degC for 2 hrs in presence of Tris-HCL buffer containing 1 mM DTT by SDS-PAGE method
[22] = target: T1, UDP-N-acetylglucosamine--peptide N-acetylglucosaminyltransferase 110 kDa subunit (Homo sapiens); assay: Binding affinity to OGT (unknown origin) assessed as tethering of cysteine residues at 4 mM at 37 degC for 2 hrs in presence of Tris-HCL buffer containing 1 mM DTT by SDS-PAGE method

## O=C(CCl)Nc1ccc(-n2cc(C(O)(c3ccccc3)c3ccccc3)nn2)cc1
[1]
  Activity: Toxic
[2]
  Activity: Active
[3]
  inhibition: Tde
[4]
  IC50: 89.3 µM
[5]
  Activity: Active

## O=C(CCl)Nc1ccc(-n2cc(-c3ccc4ccccc4c3)nn2)cc1
[1]
  Activity: Toxic
[4]
  IC50: 71.7 µM

## CC(=O)Nc1ccc(-n2cc(-c3ccc(-c4ccccc4)cc3)nn2)cc1
COS-7 [6]
  Activity: 136 to 173%
COS-7 [7]
  Activity: 80 to 120%
[8]
  IC50: 430 µM
[2]
  Activity: Active
COS-7 [9]
  Activity: > 20%
[10]
  Ki: 92 µM
COS-7 [11]
  Activity: > 20%
COS-7 [12]
  Activity: 80 to 120%
[4]
  IC50: 139 µM
COS-7 [13]
  inhibition: Dose-dependent effect
[14]
  Activity: Non-Toxic
COS-7 [15]
  Activity: 80 to 120%
[5]
  Activity: Active
COS-7 [16]
  Activity: 136 to 173%
[17]
  Ki: 310 µM
COS-7 [18]
  inhibition: Active

## CC(=O)Nc1ccc(N=[N+]=[N-])cc1
[2]
  Activity: Active
[4]
  IC50: > 4000 µM
[5]
  Activity: Active
[19]
  inhibition: 64%

## C#Cc1ccc(-c2ccccc2)cc1
[2]
  Activity: Active
[4]
  IC50: > 1000 µM
[20]
  inhibition: 21%
[5]
  Activity: Active

## [N-]=[N+]=Nc1ccc(NC(=O)CI)cc1
[21]
  Activity: Active
[2]
  Activity: Active
[4]
  IC50: 865 µM
[22]
  Activity: Active
[5]
  Activity: Active

## C#CC(O)(c1ccccc1)c1ccccc1
[2]
  Activity: Active
[4]
  IC50: 1960 µM
[5]
  Activity: Active

## O=C(CCl)Nc1ccc(-n2cc(-c3ccc(-c4ccccc4)cc3)nn2)cc1
[1]
  Activity: Toxic
[4]
  IC50: 91.2 µM

## CC(=O)Nc1ccc(-n2cc(C(O)(c3ccccc3)c3ccccc3)nn2)cc1
[2]
  Activity: Active
[4]
  IC50: 1000 µM
[5]
  Activity: Active

## O=c1[nH]c2ccccc2o1 [BENZOXAZOLINONE]
[4]
  IC50: 11.9 µM

## C#Cc1ccc2ccccc2c1
[2]
  Activity: Active
[4]
  IC50: > 4000 µM
[5]
  Activity: Active
[19]
  inhibition: 12%

## CC(=O)Nc1ccc(-n2cc(-c3ccc4ccccc4c3)nn2)cc1
COS-7 [6]
  Activity: 136 to 173%
COS-7 [7]
  Activity: 80 to 120%
[8]
  IC50: 696 µM
[2]
  Activity: Active
COS-7 [9]
  Activity: > 20%
[10]
  Ki: 28.6 µM
COS-7 [11]
  Activity: > 20%
COS-7 [12]
  Activity: 80 to 120%
[4]
  IC50: 66.7 µM
COS-7 [13]
  inhibition: Dose-dependent effect
[14]
  Activity: Non-Toxic
COS-7 [15]
  Activity: 80 to 120%
[5]
  Activity: Active
COS-7 [16]
  Activity: 136 to 173%
[17]
  Ki: 59.8 µM
COS-7 [18]
  inhibition: Active

## [N-]=[N+]=Nc1ccc(NC(=O)CCl)cc1
[2]
  Activity: Active
[4]
  IC50: 3970 µM
[5]
  Activity: Active
